The values that follow come from PubChem BioAssay.

Test [1] can be described thus: reducers of endogenous Her2 protein level, primary screen, SKBR3 breast tumor cells, AlphaScreen, ATP viability (AID 461;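 active = Her2 level under about 52% in both replicate screens, with viability over 70% of control, limit read from the data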;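 as to Her2 level: lower value means less Her2 protein in the cells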;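 as to viability: percent of carrier control wells set as 100% viability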). The conditions noted are these: 18-24 h, measured here: SKBR3 viability, ATP luminescence, at 10 µM. On the technique in general: Bead proximity is the source of the signal in Alpha formats.
Test [2] addresses Receptor tyrosine-protein kinase erbB-2 (Homo sapiens) (UniProt P04626). The test is described as above. Conditions: 18-24 h, at 10 µM, stronger effect = lower value.
Test [3] is described as follows: SK-BR-3 cell growth inhibitors, pilot screen, 24 h, human (AID 572;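 active = viability at or below 10% of carrier control in both of two separate runs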;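 also: compound exposure lasted between 18 and 24 h rather than exactly 24 h; 100% = carrier-treated control wells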). The conditions noted are these: SK-BR-3 viability, CellTiter-Glo luminescence, at 10 µM, stronger effect = lower value.
The nature of test [4]: HUVEC growth inhibition – cell-based, human, primary screen (AID 575;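 active = viability at or below 30% in both replicate assays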;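 also: 100% = median of untreated cell wells with 0.1% DMSO on each plate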). The conditions noted are these: HUVEC proliferation, CellTiter-Glo luminescence, 72 h; at 10 µM; stronger effect = lower value. The procedure, abridged: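 Test system: primary human umbilical vein endothelial cells; medium: endothelial basal medium with 2% FBS plus growth supplements; dosing: 10 µM compound only; times: 72 h treatment at 37 °C; signal: CTG luminescence; read-out: % viability relative to median vehicle-well signal on each plate; control set: vehicle and MePR control wells; plate: 384-well, collagen-coated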
In general terms: ATP-based viability assays read luminescence as a measure of living cells.

The nature of test [5]: growth inhibitors of H69AR lung tumor, primary screen, human, duplicate replicates (AID 580).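 Also: 100% = mean luminescence of untreated wells and 0% = no signal.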 The conditions noted are these: H69AR lung tumor cells viability, ATP luminescence, 72 h; at 10 µM; stronger effect = lower value.
The nature of test [6]: reversal of MRP1-mediated doxorubicin resistance, pilot screen, H69AR cells, doxorubicin co-treatment (AID 601;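 active = viability loss from added drug above about 55%, and viability with drug at most 40%, in both replicates, limit read from the data, passing the limit was not always enough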). The conditions noted are these: CellTiter-Glo, 72 h, at 10 µM; for differential viability (reversal): stronger effect = higher value.
The nature of test [7]: 384-well plate pilot, post-Golgi transport modulator project, inhibition of yeast transport mutant growth (AID 636; in the data active = inhibition above about 31%). The conditions noted are these: absorbance 615 nm, about 18 h, stronger effect = higher value.
A short description of test [8]: growth suppression of yeast trafficking mutant, preliminary HTS, modulators of trafficking downstream of Golgi apparatus project, 1536-format plate, OD 615 nm (AID 637; in the data active = inhibition above about 30%). The conditions noted are these: yeast transport mutant growth, absorbance 615 nm, 18 h; stronger effect = higher value.
[9] abbreviates: H69AR cells + 2 uM doxorubicin, measured here: viability with 2 uM doxorubicin, stronger effect = lower value.
The mark [10] stands for this setting: H69AR cells, compound alone cytotoxicity.

Structures are written as SMILES. Activity calls are given as the source filed them.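 The calls were made as follows, unless noted: active = viability at or under a set limit in both replicates, limit being median viability minus 3 SD (cut at about 48% in these data, passing the limit was not always enough); inconclusive = at or under the limit in just one replicate; inactive = at or above the limit in both replicates.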

Receptor tyrosine-protein kinase erbB-2 (Homo sapiens), sequence (P04626 whole entry, looked up): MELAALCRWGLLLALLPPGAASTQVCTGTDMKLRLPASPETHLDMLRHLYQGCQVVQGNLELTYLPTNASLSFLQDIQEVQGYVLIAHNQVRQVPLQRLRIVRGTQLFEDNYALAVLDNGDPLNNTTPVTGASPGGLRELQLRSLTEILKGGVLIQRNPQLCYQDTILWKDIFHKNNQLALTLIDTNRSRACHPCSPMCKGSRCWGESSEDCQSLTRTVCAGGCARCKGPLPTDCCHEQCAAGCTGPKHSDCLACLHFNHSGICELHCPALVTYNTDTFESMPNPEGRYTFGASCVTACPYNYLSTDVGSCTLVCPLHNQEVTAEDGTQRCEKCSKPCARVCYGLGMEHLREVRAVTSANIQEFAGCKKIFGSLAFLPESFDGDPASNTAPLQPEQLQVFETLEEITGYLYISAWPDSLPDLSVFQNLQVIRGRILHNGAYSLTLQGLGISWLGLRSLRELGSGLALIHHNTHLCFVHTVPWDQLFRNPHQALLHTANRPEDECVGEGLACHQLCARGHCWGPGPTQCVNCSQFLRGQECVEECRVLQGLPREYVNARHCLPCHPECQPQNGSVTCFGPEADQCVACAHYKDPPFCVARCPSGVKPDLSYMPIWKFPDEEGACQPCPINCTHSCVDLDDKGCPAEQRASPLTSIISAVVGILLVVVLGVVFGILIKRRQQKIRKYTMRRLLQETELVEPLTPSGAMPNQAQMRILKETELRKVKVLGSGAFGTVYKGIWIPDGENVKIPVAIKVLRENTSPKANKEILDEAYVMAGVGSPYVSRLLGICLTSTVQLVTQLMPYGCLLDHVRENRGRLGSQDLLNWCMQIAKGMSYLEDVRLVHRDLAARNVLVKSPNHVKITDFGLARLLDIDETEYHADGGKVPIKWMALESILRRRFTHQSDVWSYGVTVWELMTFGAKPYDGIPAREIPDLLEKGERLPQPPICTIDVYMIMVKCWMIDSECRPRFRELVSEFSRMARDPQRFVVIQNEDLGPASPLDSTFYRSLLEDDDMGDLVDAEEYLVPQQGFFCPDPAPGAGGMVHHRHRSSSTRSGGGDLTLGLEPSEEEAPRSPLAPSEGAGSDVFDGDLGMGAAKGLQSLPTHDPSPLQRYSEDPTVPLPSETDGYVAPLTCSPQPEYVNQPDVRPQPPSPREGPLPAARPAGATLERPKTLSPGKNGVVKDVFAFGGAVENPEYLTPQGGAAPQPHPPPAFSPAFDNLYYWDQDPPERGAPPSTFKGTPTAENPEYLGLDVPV

Turning to `COc1ccccc1N(C)S(=O)(=O)c1ccc(C(=O)NC2=NCCS2)cc1`, the viability – broadly, a read-out of living cells in per cent, often relative to untreated cells – is 104% in test [1]; 104% (inactive) in test [3]; 85.8% (inactive) in test [4]; 96.2% (inactive) in test [5]; 99.5% in test [6] (setting [9]); 96.2% in test [6] (setting [10]). Further, the Her2 level in test [2] is 95% (inactive). In addition, the differential viability (reversal) in test [6] (H69AR cells + 2 uM doxorubicin) is -3.23% (inactive). Moreover, the inhibition (usually the relative decrease from the control value, in per cent) is 0% (inactive) in test [7] and -5.4% (inactive) in test [8].

As for `COc1ccc(-c2cc(N3CCCC3)n3ncnc3n2)cc1`, the viability in test [1] is 86%; in test [3], 86% (inactive); in test [4] it was 78.7% (inactive); in test [5], 87.2% (inactive); in test [6] (setting [9]) it was 75.2%; in test [6] (setting [10]), 87.2%. In addition, the Her2 level in test [2] was 94.5% (inactive). For the same molecule, the differential viability (reversal) in test [6] (H69AR cells + 2 uM doxorubicin) was 11.9% (inactive). The inhibition in test [7] is -5.27% (inactive); in test [8], -2.46% (inactive).

As for `Cc1ccc(S(=O)(=O)C2(C(=O)N3CCCCCC3)CC2)cc1`, the viability in test [1] was 96.5%; in test [3], 96.5% (inactive); in test [4] it was 93.8% (inactive); in test [5] it was 107% (inactive); in test [6] (setting [9]), 105%; in test [6] (setting [10]), 107%. Further, in test [2], the Her2 level is 83% (inactive). The differential viability (reversal) in test [6] (H69AR cells + 2 uM doxorubicin) is 1.4% (inactive). The results for the inhibition in test [7] and in test [8] were -2.73% (inactive) and -0.95% (inactive), respectively.

For `Cn1nnc2c(sc3nc(N4CCOCC4)c4c(c32)CCCC4)c1=O`, the viability was 100% in test [1]; 100% (inactive) in test [3]; 90.9% (inactive) in test [4]; 81.6% (inactive) in test [5]; 89.3% in test [6] (setting [9]); 81.6% in test [6] (setting [10]). For the same molecule, the Her2 level in test [2] was 114% (inactive). In addition, in test [6] (H69AR cells + 2 uM doxorubicin), the differential viability (reversal) was -7.71% (inactive). Besides, the inhibition was -0.53% (inactive) in test [7] and -5.08% (inactive) in test [8].

Regarding `N#CC1=C(N)N(c2ccccc2)C(c2ccco2)C1(C#N)C#N` (stereo not given), the viability is 95.5% in test [1]; 95.5% (inactive) in test [3]; 102% (inactive) in test [4]; 85.5% (inactive) in test [5]; 86.4% in test [6] (setting [9]); 85.5% in test [6] (setting [10]). Besides, the Her2 level in test [2] was 99.5% (inactive). Moreover, the differential viability (reversal) in test [6] (H69AR cells + 2 uM doxorubicin) is -0.88% (inactive). Further, the inhibition was -6.53% (inactive) in test [7] and -2.54% (inactive) in test [8].

As for `CC(C)C(C(=O)Nc1ccc2c(c1)OCO2)N1C(=O)c2ccccc2C1=O` (stereo not given), the viability in test [1] was 122%; in test [3], 122% (inactive); in test [4], 94.3% (inactive); in test [5] it was 96.1% (inactive); in test [6] (setting [9]), 94.1%; in test [6] (setting [10]), 96.1%. The Her2 level in test [2] was 92% (inactive). Moreover, the differential viability (reversal) in test [6] (H69AR cells + 2 uM doxorubicin) was 2.06% (inactive). Besides, the inhibition was -4.03% (inactive) in test [7] and 1.15% (inactive) in test [8].

For `Cc1nnc(SCC(=O)Nc2ccc3c(c2)OCCO3)n1CC1CCCO1` (stereo not given), the viability in test [1] was 102%; in test [3], 102% (inactive); in test [4], 91.8% (inactive); in test [5], 94% (inactive); in test [6] (setting [9]) it was 90.6%; in test [6] (setting [10]) it was 94%. For the same molecule, the Her2 level in test [2] was 88.5% (inactive). In addition, in test [6] (H69AR cells + 2 uM doxorubicin), the differential viability (reversal) is 3.46% (inactive). Moreover, the inhibition in test [7] is -5.14% (inactive); in test [8] it was -3.33% (inactive).

As to `CCOC(=O)N1CCC(NC(=O)c2ccc(OC)c(CN3CC(=O)N4CCCC4C3=O)c2)CC1` (stereo not given), the viability is 93.5% in test [1]; 93.5% (inactive) in test [3]; 111% (inactive) in test [4]; 96% (inactive) in test [5]; 85.9% in test [6] (setting [9]); 96% in test [6] (setting [10]). The Her2 level in test [2] is 93% (inactive). In addition, in test [6] (H69AR cells + 2 uM doxorubicin), the differential viability (reversal) was 10% (inactive). In addition, the inhibition in test [7] was -5.92% (inactive); in test [8], -3.49% (inactive).

Regarding `CCN1CCCC1CNCc1ccc(Cl)cc1Cl` (stereo not given), the viability in test [1] is 92.5%; in test [3] it was 92.5% (inactive); in test [4], 111% (inactive); in test [5] it was 104% (inactive); in test [6] (setting [9]), 94.4%; in test [6] (setting [10]), 104%. For the same molecule, the Her2 level in test [2] was 116% (inactive). For the same molecule, in test [6] (H69AR cells + 2 uM doxorubicin), the differential viability (reversal) was 9.34% (inactive). Also, the inhibition is 0.95% (inactive) in test [7] and 6.83% (inactive) in test [8].

For `CCOC(=O)N1CCC(Nc2c(-c3ccc(C)cc3)c(=O)c2=O)CC1`, the viability in test [1] is 88.5%; in test [3], 88.5% (inactive); in test [4], 100% (inactive); in test [5], 94.5% (inactive); in test [6] (setting [9]), 83%; in test [6] (setting [10]), 94.5%. Besides, the Her2 level in test [2] is 100% (inactive). The differential viability (reversal) in test [6] (H69AR cells + 2 uM doxorubicin) is 11.5% (inactive). Besides, the inhibition in test [7] was -8.42% (inactive); in test [8], -8.73% (inactive).

On to `COc1ccc(N(CC(=O)N2CCCCC2)S(=O)(=O)c2ccccc2)c(OC)c1`, for which the viability was 91% in test [1]; 91% (inactive) in test [3]; 91.9% (inactive) in test [4]; 86.5% (inactive) in test [5]; 89.1% in test [6] (setting [9]); 86.5% in test [6] (setting [10]). In addition, the Her2 level in test [2] was 94.5% (inactive). Also, the differential viability (reversal) in test [6] (H69AR cells + 2 uM doxorubicin) was -2.6% (inactive). Moreover, the inhibition is -1.03% (inactive) in test [7] and -3.83% (inactive) in test [8].

In the case of `Cc1csc(NC(=O)CCS(=O)(=O)c2ccc(Br)cc2)n1`, the viability in test [1] was 99.5%; in test [3], 99.5% (inactive); in test [4], 82.5% (inactive); in test [5] it was 73% (inactive); in test [6] (setting [9]), 75.9%; in test [6] (setting [10]), 73%. Moreover, the Her2 level in test [2] is 96.5% (inactive). Moreover, the differential viability (reversal) in test [6] (H69AR cells + 2 uM doxorubicin) is -2.92% (inactive). In addition, the inhibition was -0.81% (inactive) in test [7] and 22.7% (inactive) in test [8].

For the molecule `O=C(CNS(=O)(=O)c1ccccc1)NCc1ccccn1`, the viability was 84% in test [1]; 84% (inactive) in test [3]; 96.2% (inactive) in test [4]; 102% (inactive) in test [5]; 93.2% in test [6] (setting [9]); 102% in test [6] (setting [10]). In test [2], the Her2 level was 76.5% (inactive). In addition, the differential viability (reversal) in test [6] (H69AR cells + 2 uM doxorubicin) is 8.75% (inactive). Also, the inhibition in test [7] was -2.27% (inactive); in test [8] it was 1.45% (inactive).

As to `CC(C)c1nc(N2CCN(C(=O)c3ccco3)CC2)c2c3c(sc2n1)CCCC3`, the viability in test [1] was 76.5%; in test [3], 76.5% (inactive); in test [4], 66.4% (inactive); in test [5], 79.5% (inactive); in test [6] (setting [9]), 78.5%; in test [6] (setting [10]), 79.5%. Besides, in test [2], the Her2 level was 94% (inactive). Also, in test [6] (H69AR cells + 2 uM doxorubicin), the differential viability (reversal) was 1.06% (inactive). Besides, the inhibition was -0.53% (inactive) in test [7] and 20.9% (inactive) in test [8].
